Measured values from ChEMBL document CHEMBL3352465, “The SAR development of substituted purine derivatives as selective CB2 agonists for the treatment of chronic pain” (Bioorg Med Chem Lett, 2014).

Experiments:
[1] = organism: Rattus norvegicus; assay: Inhibition of GABA gated chloride channel in rat cortex at 10 uM by radioligand binding assay
How it was run: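 Radioligand binding to GABA-gated chloride channels from rat, run by an outside contract lab.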

[2] = Drug metabolism in human liver microsomes at 2 uM after 0.5 hr by LC/MS/MS analysis; type: ADME; details: read-out: Drug metabolism
[3] = Drug metabolism in dog liver microsomes at 2 uM after 0.5 hr by LC/MS/MS analysis; type: ADME, Canis lupus familiaris; details: read-out: Drug metabolism
[4] = Drug metabolism in rat liver microsomes at 2 uM after 0.5 hr by LC/MS/MS analysis; type: ADME; details: read-out: Drug metabolism
[5] = target: T1, Cannabinoid receptor 1 (Homo sapiens, UniProt P21554); assay: Agonist activity at human CB1 receptor expressed in Sf9 cells by [35S]-GTPgammaS binding assay; type: functional
T1 sequence (P21554 whole entry): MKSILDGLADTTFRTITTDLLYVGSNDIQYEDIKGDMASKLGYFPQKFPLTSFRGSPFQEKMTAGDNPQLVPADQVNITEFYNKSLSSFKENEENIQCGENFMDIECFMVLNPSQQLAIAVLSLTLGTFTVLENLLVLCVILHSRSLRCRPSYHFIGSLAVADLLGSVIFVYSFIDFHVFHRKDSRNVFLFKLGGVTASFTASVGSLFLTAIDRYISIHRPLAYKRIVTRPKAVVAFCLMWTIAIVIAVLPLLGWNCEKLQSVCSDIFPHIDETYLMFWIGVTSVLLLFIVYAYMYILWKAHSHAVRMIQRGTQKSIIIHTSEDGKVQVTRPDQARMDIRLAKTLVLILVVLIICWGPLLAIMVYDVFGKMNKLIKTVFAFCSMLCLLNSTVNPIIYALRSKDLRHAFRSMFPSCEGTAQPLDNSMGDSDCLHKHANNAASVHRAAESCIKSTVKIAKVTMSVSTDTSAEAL

[6] = target: T2, Cannabinoid receptor 2 (Homo sapiens, UniProt P34972); assay: Agonist activity at human CB2 receptor expressed in CHO cells by [35S]-GTPgammaS binding assay relative to control; type: functional, cell-based
T2 sequence (P34972 whole entry): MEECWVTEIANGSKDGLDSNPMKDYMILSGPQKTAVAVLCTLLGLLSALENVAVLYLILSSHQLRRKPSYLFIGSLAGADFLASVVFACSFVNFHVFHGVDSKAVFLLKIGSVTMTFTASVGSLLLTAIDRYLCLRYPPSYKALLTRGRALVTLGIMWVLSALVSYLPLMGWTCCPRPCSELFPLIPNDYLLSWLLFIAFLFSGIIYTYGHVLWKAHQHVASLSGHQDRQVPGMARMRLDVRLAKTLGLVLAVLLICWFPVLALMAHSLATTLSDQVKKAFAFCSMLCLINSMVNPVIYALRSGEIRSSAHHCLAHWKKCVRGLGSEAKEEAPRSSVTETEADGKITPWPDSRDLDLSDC

[7] = target: T2, Cannabinoid receptor 2; assay: Agonist activity at human CB2 receptor expressed in CHO cells by [35S]-GTPgammaS binding assay; type: functional, cell-based
[8] = target: T1, Cannabinoid receptor 1; assay: Agonist activity at human CB1 receptor expressed in Sf9 cells by [35S]-GTPgammaS binding assay relative to control; type: functional

| Structure (SMILES) | inhibition [1] [%] | metabolised at 0.5 h, 2 µM [2] [%] | metabolised at 0.5 h, 2 µM [3] [%] | metabolised at 0.5 h, 2 µM [4] [%] | EC50 [5] [µM] | Efficacy [6] [%] | EC50 [7] [µM] | Efficacy [8] [%] |
| --- | --- | --- | --- | --- | --- | --- | --- | --- |
| CCN1CCN(c2nc(C)nc3c2nc(-c2ccccc2Cl)n3CCOC)CC1 | 97 |  |  |  |  |  |  |  |
| Cc1nc(N2CCN(C)CC2)c2nc(-c3ccccc3Cl)n(CC(C)(C)O)c2n1 | 83 | 24 | 52 | 92 | > 100 | 85.4 | 0.0059 |  |
| CCN1CCN(c2nc(C)nc3c2nc(-c2ccccc2Cl)n3C(COC)COC)CC1 | < 10 | 35 | 66 | 58 | > 100 | 69.3 | 0.005 |  |
| CCN1CCN(c2nc(C)nc3c2nc(-c2ccccc2Cl)n3CCCOC)CC1 |  | 36 | 99 | 71 | 1.38 | 96.5 | 0.0043 | 25.7 |
| Cc1nc(N2CCN(C)CC2)c2nc(-c3ccccc3Cl)n(C(C)(C)CO)c2n1 | 20 | 43 | 90 | 93 | 5 | 72.6 | 0.0125 | 43.2 |
